Assay results of several laboratories.
pEC50, pIC50: −log10 of the molar value. ≈ marks a conversion by molar mass, not a printed value.

CNC(=S)NN=Cc1ccc(O)c(OC)c1
pIC50 (Leishmania major; parasite growth, MTT; 72 h, promastigote): 4.42

CCC(=CCc1c(O)cc2c(c1O)C(=O)CC(c1ccc(O)cc1)O2)CC (stereo in doubt)
inhibition (HeLa; cell growth or viability, MTT; 1.563 µM, 48 h): 2.57%

CCOc1ccc(C(=O)CC(SCc2ccc(Cl)cc2)C(=O)O)cc1 (stereo not shown)
pEC50 (U2OS; cell growth or viability, MTT; 48 h): 3.89

CC(=O)NC[C@H]1CN(c2ccc(N3CCOCC3)c(F)c2)C(=O)O1
MIC50 (Enterococcus faecalis; microbial growth, broth dilution; clinical isolate): 0.5 µg/mL (≈ 1.48 µM)

COc1ccc(Nc2cnnc3cc(-c4ccc(N5CCN(C)CC5)cc4)ccc23)nc1
pEC50 (Leishmania major; parasite growth; intracellular, amastigote): 5.22

CCC(=CCc1c(O)cc2c(c1O)C(=O)C[C@@H](c1ccccc1O)O2)CC
inhibition (HeLa; cell growth or viability, MTT; 3.75 µM, 48 h): -0.655%

CN[C@H](CC(C)C)C(=O)N[C@H]1C(=O)N[C@@H](CC(N)=O)C(=O)N[C@H]2C(=O)N[C@H]3C(=O)N[C@H](C(=O)N[C@H](C(=O)O)c4cc(O)cc(O)c4-c4cc3ccc4O)[C@H](O)c3ccc(c(Cl)c3)Oc3cc2cc(c3O[C@@H]2O[C@H](CO)[C@@H](O)[C@H](O)[C@H]2O[C@H]2C[C@](C)(N)[C@H](O)[C@H](C)O2)Oc2ccc(cc2Cl)[C@H]1O
MIC (Enterococcus faecalis; microbial growth, agar dilution; ATCC29212): 2 µg/mL (≈ 1.38 µM)

CN1CCN(c2ncc(-c3ccc4nncc(Nc5ncccn5)c4c3)cn2)CC1
pEC50 (Leishmania major; parasite growth; intracellular, amastigote): < 4.60

CNC(=S)NN=Cc1ccc(F)cc1
pIC50 (Leishmania major; parasite growth, MTT; 72 h, promastigote): 3.46

C=C[C@]1(C)C[C@@H](OC(=O)CS[C@@H]2C[C@H]3CC[C@@H](C2)N3C)[C@]2(C)[C@H](C)CC[C@]3(CCC(=O)[C@H]32)[C@@H](C)[C@@H]1O
MIC50 (Enterococcus faecalis; microbial growth; clinical isolate): > 128 µg/mL
